Measurements as given in ChEMBL document CHEMBL1124717, “Structural requirements for agonist actions at the benzodiazepine receptor: studies with analogues of 6-(benzyloxy)-4-(methoxymethyl)-beta-carboline-3-carboxylic acid ethyl ester” (J Med Chem, 1990).
pIC50: −log10 of the molar value.

How the values were obtained:
[1] = molecular target: GABA-A receptor; anion channel; experiment: In vitro inhibition of [3H]flunitrazepam binding to GABA-A Benzodiazepine receptor of rat cerebral cortex membranes; format: cell membranes, Membrane
Procedure, shortened: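 Washed rat cerebral cortex membranes (adult male Sprague-Dawley, 175–250 g) in 50 mM Tris-HCl pH 7.4, three wash spins at 20000g. Incubated with [3H]flunitrazepam (final 0.9–1.1 nM) and six to eight inhibitor concentrations for 120 min at 4 °C, then filtered. Nonspecific binding defined with Ro 15-1788 (10 μM). IC50 from sigmoid fit; mean of at least two determinations.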

Mus musculus = experiment: In vivo anticonvulsant activity was determined in male NIH/Swiss mice after intraperitoneal administration; Antagonist; format: functional, organism-based
Procedure, shortened: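 Male NIH/Swiss mice (20–25 g) dosed ip with drug in 20% diluted Emulphor/80% saline, or vehicle. Antagonism run in groups of 10: test agent at various doses, diazepam (2.5 mg/kg) 15 min later, then PTZ challenge (80 mg/kg) after another 15 min. Seizures scored over 15 min. EC50 read graphically from percent convulsions versus log dose.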

[2] = Partition coefficient (logP); format: physicochemical; details: octanol/water

Row | Structure (SMILES) | pIC50 [1] | EC50 (Mus musculus) | logP [2]
1 | CCOC(=O)c1cc2c3cc(OCc4ccccc4)ccc3n(C)c2cn1 | < 5.30 | – | –
2 | CCOC(=O)c1ncc2[nH]c3ccccc3c2c1COC | 8.64 | 15 mg/kg | –
3 | CCOC(=O)c1ncc2[nH]c3ccc(OCc4ccccc4)cc3c2c1COC | 9.00 | – | 3.97
4 | CCOC(=O)c1ncc2c(c1CC)c1cc(OCc3ccccc3)ccc1n2C | < 5.30 | – | –
5 | CCOC(=O)c1ncc2c(c1COC)c1cc(OCc3ccccc3)ccc1n2C | 6.02 | – | –

Second part, led by results:

Row | pIC50 [1] | Structure (SMILES) | EC50 (Mus musculus) | logP [2]
6 | 8.05 | CCOC(=O)c1cc2c3cc(OCc4ccccc4)ccc3nc-2c[nH]1 | – | –
7 | 7.66 | CCOC(=O)c1[nH]cc2nc3ccc(OCc4ccccc4)cc3c-2c1CC | – | –
8 | 9.30 | CCOC(=O)c1[nH]cc2nc3ccc(OC)cc3c-2c1COC | 1.25 mg/kg | –
9 | 9.05 | CCOC(=O)c1[nH]cc2nc3ccc(O)cc3c-2c1COC | – | 1.44
